In brackets after ≈: the same amount, converted by molar mass.
Experiments:
[1] = tested on: HCC 2998; test: Cytotoxicity against human HCC2998 cells; format: functional
How it was run: (§1)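 NCI Developmental Therapeutics Program cell panel. GI50 is the concentration that reduces growth of treated cells to half that of untreated controls. TGI is the concentration that completely halts growth.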

[2] = tested on: NCI-H322M; test: Cytotoxicity against human NCI-H322M cells; format: functional; how it was run: as §1
[3] = tested on: Fusarium oxysporum; test: Antimicrobial activity against Fusarium oxysporum at 30 uM after 48 hrs by microtiter assay; format: functional
How it was run: (§2)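 96-well microdilution broth assay with conidia (3 × 10^5 conidia/mL, harvested from 7-day PDA cultures and filtered) against F. oxysporum, F. proliferatum and F. solani at 0.3, 3 and 30 µM. Plates were held at 24 ± 1 °C under a 12 h photoperiod. Growth was read at 620 nm at 24, 48 and 72 h and reported as percent inhibition from mean absorbance with standard error.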

[4] = tested on: Fusarium solani; test: Antimicrobial activity against Fusarium solani at 30 uM after 72 hrs by microtiter assay; format: functional; how it was run: as §2
[5] = tested on: Hs-578T; test: Cytotoxicity against human HS578T cells; format: functional; how it was run: as §1
[6] = tested on: T47D; test: Cytotoxicity against human T47D cells; format: functional; how it was run: as §1
[7] = tested on: SK-OV-3; test: Cytotoxicity against human SK-OV3 cells; format: functional; how it was run: as §1
[8] = tested on: A549; test: Cytotoxicity against human A549 cells; format: functional; how it was run: as §1
[9] = tested on: ACHN; test: Cytotoxicity against human ACHN cells; format: functional; how it was run: as §1
[10] = tested on: Fusarium oxysporum; test: Antimicrobial activity against Fusarium oxysporum at 30 uM after 72 hrs by microtiter assay; format: functional; how it was run: as §2
[11] = tested on: SNB-75; test: Cytotoxicity against human SNB75 cells; format: functional; how it was run: as §1
[12] = tested on: RPMI-8226; test: Cytotoxicity against human RPMI8226 cells; format: functional; how it was run: as §1
[13] = tested on: KM12; test: Cytotoxicity against human KM12 cells; format: functional; how it was run: as §1
[14] = tested on: DU-145; test: Cytotoxicity against human DU145 cells; format: functional; how it was run: as §1
[15] = tested on: Fusarium oxysporum; test: Antimicrobial activity against Fusarium oxysporum at 0.3 uM after 48 hrs by microtiter assay; format: functional; how it was run: as §2
[16] = tested on: Fusarium oxysporum; test: Antimicrobial activity against Fusarium oxysporum at 3 uM after 72 hrs by microtiter assay; format: functional; how it was run: as §2
[17] = tested on: Fusarium proliferatum; test: Antimicrobial activity against Fusarium proliferatum at 30 uM after 48 hrs by microtiter assay; format: functional; how it was run: as §2
[18] = tested on: COLO 205; test: Cytotoxicity against human COLO205 cells; format: functional; how it was run: as §1
[19] = tested on: Fusarium proliferatum; test: Antimicrobial activity against Fusarium proliferatum at 3 uM after 48 hrs by microtiter assay; format: functional; how it was run: as §2
[20] = tested on: HCT-15; test: Cytotoxicity against human HCT15 cells; format: functional; how it was run: as §1
[21] = tested on: Fusarium proliferatum; test: Antimicrobial activity against Fusarium proliferatum at 30 uM after 72 hrs by microtiter assay; format: functional; how it was run: as §2
[22] = tested on: HT-29; test: Cytotoxicity against human HT29 cells; format: functional; how it was run: as §1
[23] = tested on: PC-3; test: Cytotoxicity against human PC3 cells; format: functional; how it was run: as §1
[24] = tested on: Fusarium solani; test: Antimicrobial activity against Fusarium solani at 3 uM after 48 hrs by microtiter assay; format: functional; how it was run: as §2
[25] = tested on: Fusarium proliferatum; test: Antimicrobial activity against Fusarium proliferatum at 0.3 uM after 48 hrs by microtiter assay; format: functional; how it was run: as §2
[26] = tested on: Mycobacterium tuberculosis; test: Antibacterial activity against Mycobacterium tuberculosis H37Rv at 16 ug/mL by micro plate alamar blue assay; format: functional
How it was run: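 M. tuberculosis H37Rv ATCC 27294 grown in BACTEC 12B medium; microplate Alamar blue assay (MABA). Primary screen at a single concentration of 16 µg/mL, read as percent inhibition.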

[27] = tested on: Fusarium oxysporum; test: Antimicrobial activity against Fusarium oxysporum at 3 uM after 48 hrs by microtiter assay; format: functional; how it was run: as §2
[28] = tested on: UACC-257; test: Cytotoxicity against human UACC257 cells; format: functional; how it was run: as §1
[29] = tested on: Fusarium solani; test: Antimicrobial activity against Fusarium solani at 0.3 uM after 48 hrs by microtiter assay; format: functional; how it was run: as §2
[30] = tested on: Fusarium solani; test: Antimicrobial activity against Fusarium solani at 0.3 uM after 72 hrs by microtiter assay; format: functional; how it was run: as §2
[31] = tested on: Fusarium solani; test: Antimicrobial activity against Fusarium solani at 30 uM after 48 hrs by microtiter assay; format: functional; how it was run: as §2
[32] = tested on: Fusarium solani; test: Antimicrobial activity against Fusarium solani at 3 uM after 72 hrs by microtiter assay; format: functional; how it was run: as §2
[33] = tested on: Fusarium proliferatum; test: Antimicrobial activity against Fusarium proliferatum at 3 uM after 72 hrs by microtiter assay; format: functional; how it was run: as §2
[34] = tested on: Fusarium proliferatum; test: Antimicrobial activity against Fusarium proliferatum at 0.3 uM after 72 hrs by microtiter assay; format: functional; how it was run: as §2
[35] = tested on: Fusarium oxysporum; test: Antimicrobial activity against Fusarium oxysporum at 0.3 uM after 72 hrs by microtiter assay; format: functional; how it was run: as §2
[36] = tested on: Cryptococcus neoformans; test: Antimicrobial activity against Cryptococcus neoformans ATCC 90113; format: functional, organism-based
[37] = tested on: Candida albicans; test: Antimicrobial activity against Candida albicans ATCC 90028; format: functional, organism-based
[38] = tested on: Aspergillus fumigatus; test: Antimicrobial activity against Aspergillus fumigatus ATCC 90906; format: functional, organism-based
[39] = tested on: Mycobacterium intracellulare; test: Antimicrobial activity against Mycobacterium intracellular ATCC 23068; format: functional, organism-based
[40] = tested on: Leishmania donovani; test: Antiparasitic activity against Leishmania donovani; format: functional, organism-based
[41] = tested on: Mycobacterium tuberculosis; test: Antibacterial activity against Mycobacterium tuberculosis H37Rv by micro plate alamar blue assay; format: functional

SMILES: C/C=C1\NC(=O)[C@H](Cc2ccccc2)NC(=O)[C@@H](C(C)C)NC(=O)[C@@H]([C@@H](C)CC)NC(=O)[C@H](NC(=O)[C@H](NC(=O)[C@H](CCCNC(=O)c2cc3ccc(N(CC)CC)cc3oc2=O)NC(=O)[C@H]2CCCN2C(=O)[C@H](NC(=O)[C@@H](NC(=O)[C@@H](NC(=O)[C@H](NC(=O)CCCC(C)C)C(C)C)[C@@H](C)O)C(C)C)C(C)C)[C@@H](C)CC)[C@@H](C)OC(=O)[C@H](C(C)C)NC1=O
- GI50 [1]: 2270 nM
- TGI [1]: 11400 nM
- GI50 [2]: 165 nM
- TGI [2]: 490 nM
- inhibition at 30 µM [3]: 0%
- inhibition at 30 µM [4]: 0%
- GI50 [5]: 3030 nM
- TGI [5]: > 100000 nM
- GI50 [6]: 518 nM
- TGI [6]: 2830 nM
- GI50 [7]: 2550 nM
- TGI [7]: 20200 nM
- GI50 [8]: 13700 nM
- TGI [8]: > 100000 nM
- GI50 [9]: 26400 nM
- TGI [9]: 69800 nM
- inhibition at 30 µM [10]: 0%
- GI50 [11]: 2110 nM
- TGI [11]: 6870 nM
- GI50 [12]: 40100 nM
- TGI [12]: > 100000 nM
- GI50 [13]: 413 nM
- TGI [13]: 3070 nM
- GI50 [14]: 330 nM
- TGI [14]: 1830 nM
- inhibition at 0.3 µM [15]: 0%
- inhibition at 3 µM [16]: 0%
- inhibition at 30 µM [17]: 0%
- GI50 [18]: 4520 nM
- TGI [18]: > 100000 nM
- inhibition at 3 µM [19]: 0%
- GI50 [20]: 964 nM
- TGI [20]: 17700 nM
- inhibition at 30 µM [21]: 0%
- GI50 [22]: 2390 nM
- TGI [22]: > 100000 nM
- GI50 [23]: 3700 nM
- TGI [23]: 21800 nM
- inhibition at 3 µM [24]: 0%
- inhibition at 0.3 µM [25]: 0%
- inhibition at 16 µg/mL [26]: 46%
- inhibition at 3 µM [27]: 0%
- GI50 [28]: > 100000 nM
- TGI [28]: > 100000 nM
- inhibition at 0.3 µM [29]: 0%
- inhibition at 0.3 µM [30]: 0%
- inhibition at 30 µM [31]: 0%
- inhibition at 3 µM [32]: 0%
- inhibition at 3 µM [33]: 0%
- inhibition at 0.3 µM [34]: 0%
- inhibition at 0.3 µM [35]: 0%

SMILES: C/C=C1\NC(=O)[C@H](Cc2ccccc2)NC(=O)[C@@H](C(C)C)NC(=O)[C@@H]([C@@H](C)CC)NC(=O)[C@H](NC(=O)[C@H](NC(=O)[C@H](CCCNCc2ccc(F)cc2)NC(=O)[C@H]2CCCN2C(=O)[C@H](NC(=O)[C@@H](NC(=O)[C@@H](NC(=O)[C@H](NC(=O)CCCC(C)C)C(C)C)[C@@H](C)O)C(C)C)C(C)C)[C@@H](C)CC)[C@@H](C)OC(=O)[C@H](C(C)C)NC1=O
- GI50 [1]: 201 nM
- TGI [1]: 517 nM
- GI50 [2]: 203 nM
- TGI [2]: 429 nM
- inhibition at 30 µM [3]: 96.6%
- inhibition at 30 µM [4]: 97.3%
- GI50 [5]: 212 nM
- TGI [5]: 695 nM
- GI50 [6]: 161 nM
- TGI [6]: 333 nM
- GI50 [7]: 183 nM
- TGI [7]: 387 nM
- GI50 [8]: 161 nM
- TGI [8]: 340 nM
- GI50 [9]: 1080 nM
- TGI [9]: 2060 nM
- inhibition at 30 µM [10]: 94.3%
- GI50 [11]: 265 nM
- TGI [11]: 655 nM
- MFC [36]: 10 µM (≈ 15.9 µg/mL)
- MIC [36]: 10 µM (≈ 15.9 µg/mL)
- GI50 [12]: 475 nM
- TGI [12]: 1780 nM
- GI50 [13]: 179 nM
- TGI [13]: 379 nM
- GI50 [14]: 112 nM
- TGI [14]: 230 nM
- MFC [37]: > 20 µM
- MIC [37]: > 20 µM
- inhibition at 0.3 µM [15]: 0%
- inhibition at 3 µM [16]: 0%
- MFC [38]: > 20 µM
- MIC [38]: > 20 µM
- inhibition at 30 µM [17]: 97.5%
- GI50 [18]: 156 nM
- TGI [18]: 315 nM
- inhibition at 3 µM [19]: 0%
- MBC [39]: > 20 µM
- MIC [39]: > 20 µM
- GI50 [20]: 151 nM
- TGI [20]: 289 nM
- inhibition at 30 µM [21]: 96.1%
- GI50 [22]: 151 nM
- TGI [22]: 288 nM
- GI50 [23]: 142 nM
- TGI [23]: 287 nM
- inhibition at 3 µM [24]: 16.5%
- inhibition at 0.3 µM [25]: 0%
- inhibition at 16 µg/mL [26]: 77%
- inhibition at 3 µM [27]: 0%
- inhibition at 0.3 µM [29]: 0%
- inhibition at 0.3 µM [30]: 0%
- inhibition at 30 µM [31]: 97.3%
- inhibition at 3 µM [32]: 0%
- inhibition at 3 µM [33]: 0%
- inhibition at 0.3 µM [34]: 0%
- inhibition at 0.3 µM [35]: 0%

SMILES: C/C=C1\NC(=O)[C@H](Cc2ccccc2)NC(=O)[C@@H](C(C)C)NC(=O)[C@@H]([C@@H](C)CC)NC(=O)[C@H](NC(=O)[C@H](NC(=O)[C@H](CCCNCCCCCC)NC(=O)[C@H]2CCCN2C(=O)[C@H](NC(=O)[C@@H](NC(=O)[C@@H](NC(=O)[C@H](NC(=O)CCCC(C)C)C(C)C)[C@@H](C)O)C(C)C)C(C)C)[C@@H](C)CC)[C@@H](C)OC(=O)[C@H](C(C)C)NC1=O
- inhibition at 30 µM [3]: 93.6%
- IC90 [40]: 34 µg/mL (≈ 21.8 µM)
- inhibition at 30 µM [4]: 94.7%
- inhibition at 30 µM [10]: 89%
- MFC [36]: 10 µM (≈ 15.6 µg/mL)
- MIC [36]: 5 µM (≈ 7.81 µg/mL)
- MFC [37]: 20 µM (≈ 31.2 µg/mL)
- MIC [37]: 20 µM (≈ 31.2 µg/mL)
- inhibition at 0.3 µM [15]: 0%
- inhibition at 3 µM [16]: 0%
- MFC [38]: 20 µM (≈ 31.2 µg/mL)
- MIC [38]: 10 µM (≈ 15.6 µg/mL)
- inhibition at 30 µM [17]: 95.3%
- inhibition at 3 µM [19]: 0%
- MBC [39]: > 20 µM
- MIC [39]: > 20 µM
- inhibition at 30 µM [21]: 92.8%
- inhibition at 3 µM [24]: 0%
- inhibition at 0.3 µM [25]: 0%
- inhibition at 16 µg/mL [26]: 88%
- inhibition at 3 µM [27]: 0%
- inhibition at 0.3 µM [29]: 0%
- inhibition at 0.3 µM [30]: 0%
- inhibition at 30 µM [31]: 94.3%
- inhibition at 3 µM [32]: 0%
- inhibition at 3 µM [33]: 0%
- inhibition at 0.3 µM [34]: 0%
- MIC [41]: > 16 µg/mL
- inhibition at 0.3 µM [35]: 0%
